# Compound activity as filed in PubChem BioAssay.
# MrgX1 allo act: allosterically activates human MrgX1 receptor signaling; Q96LB2; B-score at 10 µM; MrgX1-HEK293, Fluo-4 calcium flux, FDSS; stronger effect = higher value; 310,000 compounds, 0.63% hits; AID 588675;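 active means plate-corrected calcium response at least 3 library SD above typical, normal starting fluorescence, not activating the receptor alone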;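 further: compound read alongside a low EC10 to EC30 dose of BAM8-22 agonist; peak minus trough fluorescence over baseline measured at the second addition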
# Target sequence (Q96LB2 whole entry, looked up): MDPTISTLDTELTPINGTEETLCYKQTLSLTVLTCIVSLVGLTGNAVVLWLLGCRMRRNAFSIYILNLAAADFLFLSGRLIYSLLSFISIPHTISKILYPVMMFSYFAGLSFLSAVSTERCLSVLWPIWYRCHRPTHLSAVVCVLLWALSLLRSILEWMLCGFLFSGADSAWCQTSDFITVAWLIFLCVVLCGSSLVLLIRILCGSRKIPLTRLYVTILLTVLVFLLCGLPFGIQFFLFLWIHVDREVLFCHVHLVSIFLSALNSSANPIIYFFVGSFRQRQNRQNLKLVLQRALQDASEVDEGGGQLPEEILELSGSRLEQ
# MrgX1 antag: human MrgX1 receptor antagonism, primary screen | Q96LB2 | MRGX1-HEK293 calcium flux, Fluo-4, BAM8-22 antagonism; stronger effect = lower value | B-score at 10 µM | 310,000 compounds, 1.3% hits | AID 588676;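 active means calcium-response B-score plate-corrected more than 3 library SD below zero, starting fluorescence within 5 deviations, no agonist response on first addition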;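 further: peak minus trough fluorescence over baseline after final BAM8-22 challenge near maximal dose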
# RGS4 inh: human RGS4 inhibition. B-score at 10 µM. P49798. 310,000 compounds, 0.45% hits. HEK293 M3R/RGS4 inducible, Fluo-4 calcium flux; stronger effect = higher value; triggered by carbachol at its EC20;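 active means B-score, a plate-corrected calcium signal, over three deviations above library mean, with baseline fluorescence within five deviations of library mean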;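 further: RGS4 expression induced by doxycycline in cells with stable M3 receptor; B-score is computed from the integrated fluorescence ratio over baseline after carbachol; higher B-score means a larger calcium signal and so more RGS4 inhibition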
# Target sequence (P49798 whole entry, looked up): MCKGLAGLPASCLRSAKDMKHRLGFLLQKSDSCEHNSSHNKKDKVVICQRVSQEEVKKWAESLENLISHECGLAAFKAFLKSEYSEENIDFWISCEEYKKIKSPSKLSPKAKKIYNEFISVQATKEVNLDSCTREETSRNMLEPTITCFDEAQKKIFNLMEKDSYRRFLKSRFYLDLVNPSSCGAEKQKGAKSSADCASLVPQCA
# RGS4 pot: RGS4 potentiation or activation. HEK293 M3R/inducible RGS4, carbachol calcium flux Fluo4; stronger effect = lower value. 310,000 compounds, 0.92% hits. B-score at 10 µM. AID 463111;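 active means B-score of the integrated calcium signal more than 4 SD below the library mean, with starting fluorescence not abnormally high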;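 further: negative B-score means reduced calcium response which marks RGS4 activation or potentiation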
#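 Detection: kinetic calcium fluorescence imaging with Fluo4-AM dye, 2 µM / Material: HEK293 cells with stable M3R and inducible RGS4 / Schedule: recording 10 s baseline at 1 Hz, 100 s post-agonist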
# MrgX1 agonist: human MrgX1 receptor agonism, primary screen. AID 588627. MrgX1-HEK293 cells, Fluo-4 calcium fluorescence, agonist mode; stronger effect = higher value. B-score at 10 µM. Q96LB2. 310,000 compounds, 0.44% hits;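 active means calcium response B-score plate-corrected fluorescence ratio at least 3 library SD, with starting fluorescence B-score inside 5 SD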
#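 Material: HEK293 cells stably expressing human MrgX1 receptor | Quantity: 15,000 cells per well | Times: Cells plated overnight, dye loaded 0.5 h 37 °C, 0.5 h room temperature | Measured by: Kinetic Fluo-4 NW fluorescence of intracellular calcium | Control set: Positive and negative controls per plate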
# MrgX1 ant reconf: human MrgX1 receptor antagonism, re-confirmation screen; 2,300 compounds, 19% hits; MrgX1-HEK293, BAM8-22 calcium flux, Fluo-4; stronger effect = lower value; AID 602420; remaining BAM8-22 calcium response % of control (stronger effect = lower value), % at 10 µM; shares compounds with MrgX1 antag;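 active means remaining agonist calcium response no higher than 100% minus 3 SD of agonist-only control wells, with starting fluorescence near control levels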;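 further: agonist BAM8-22 given at a near maximal EC90 to ECmax level; peak minus minimum fluorescence divided by baseline after agonist addition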
# HEK293 Ca flux: MrgX1 antagonist counter-screen hit in parental HEK293 cells; shares compounds with MrgX1 antag; Fluo-4 calcium fluorescence, FDSS; fluorescence ratio F(max-min)/F0 at 10 µM; 4,000 compounds, 2% hits;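 active means duplicate-averaged calcium fluorescence ratio at least three times the standard deviation of buffer wells, a nonspecific response in parental cells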
# HEK293 Ca counter: MrgX1 allosteric activator counter-screen hit in parental HEK293 cells | shares compounds with MrgX1 antag | parental HEK293 calcium flux, Fluo-4 fluorescence ratio; stronger effect = higher value | fluorescence ratio F(max-min)/F0 at 10 µM | 4,000 compounds, 0.4% hits | AID 624114;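 active means calcium fluorescence ratio, averaged over duplicates, at least 3 SD of the buffer-well ratio, meaning a nonspecific response in receptor-free cells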;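 further: untransfected parental HEK293 lacking MrgX1 used as counterscreen for MrgX1 allosteric activators; fluorescence change taken during the second addition on a kinetic imager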
# HEK293 Ca cntr2: counter-screen for MrgX1 activators: effect in parental HEK293 cells | 4,000 compounds, 8.7% hits | fluorescence ratio F(max-min)/F0 at 10 µM | AID 624115 | Fluo-4 calcium fluorescence (FDSS); stronger effect = higher value | shares compounds with MrgX1 antag;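 active means calcium fluorescence ratio at least three times the spread of buffer wells, meaning a non-specific response in parental cells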
# A number is an active result; . = inactive; / = no result given. This is a sample that favours compounds with a hit; in the whole collection about 3.5% have one here.
SMILES,MrgX1 allo act,MrgX1 antag,RGS4 inh,RGS4 pot,MrgX1 agonist,MrgX1 ant reconf,HEK293 Ca flux,HEK293 Ca counter,HEK293 Ca cntr2
O=C(Nc1ccccc1C(=O)Nc1ccccn1)c1cc(F)c(F)cc1Cl,.,.,.,.,.,/,/,/,/
CC(C)Nc1nc(-c2ccncc2)nc(-c2ccccc2)c1C#N,.,.,.,.,.,/,/,/,/
NC(=O)c1ccc(SCC(=O)OCC(=O)NCC2CCCCC2)c([N+](=O)[O-])c1,.,.,.,.,.,/,/,/,/
CC(OC(=O)Cc1ccccc1[N+](=O)[O-])C(=O)NC(=O)NC1CCCCC1 (stereo not given),.,.,.,.,.,/,/,/,/
CNS(=O)(=O)c1cccc(C(=O)OCC(=O)N2CCCC2)c1,.,.,.,.,.,/,/,/,/
Cc1nc2sc(C(c3ccco3)N3CCC(C)CC3)c(O)n2n1 (stereo not given),.,-5.24,.,.,.,.,.,.,.
Cc1ccc(N2CC(C(=O)Nc3c4c(nn3C(C)(C)C)CS(=O)(=O)C4)CC2=O)cc1 (stereo not given),.,.,.,.,.,/,/,/,/
CC1CN(c2ccccc2)c2nc3c(c(=O)[nH]c(=O)n3C)n2C1 (stereo not given),.,-6.7,.,.,.,.,.,.,.
Cn1c(=O)n(Cc2ccccc2)c2ccccc21,.,.,.,.,.,/,/,/,/
Cn1c(SCC(=O)c2c(N)n(C)c(=O)n(C)c2=O)nnc1-c1ccccc1F,.,-5.25,.,.,.,.,.,.,.
O=C(Nc1ccccc1F)c1ccc(C(=O)c2ccccc2)cc1,.,-5.63,.,.,.,84.5%,.,.,.
Cc1ccccc1-n1ncc2c1CC(C)(C)CC2NC(=O)CCCN1CCCC1=O (stereo not given),.,.,.,.,.,/,/,/,/
COc1ccc(NC(=O)CNC(=O)Cc2ccccc2)cc1,.,.,.,.,.,/,/,/,/
O=C(Nc1ccc(S(=O)(=O)Nc2ccccc2)cc1)c1ccc(CN2CCOCC2)cc1,.,-4.6,.,.,.,79%,.,.,.
COC(=O)c1sc(-c2ccc(C(C)(C)C)cc2)cc1NC(=O)CCC(=O)O,.,-6.6,.,.,.,58%,.,.,.
O=C(Cn1c(C(F)(F)F)nc2ccccc21)Nc1ccccc1C(=O)O,.,-5.8,.,.,.,.,.,.,.
CCc1cccc(NS(=O)(=O)c2csc(C(N)=O)c2)c1,.,.,.,.,.,/,/,/,/
COC(=O)c1ccc(NC(=O)CCc2nnc3ccc(N4CCC5(CC4)OCCO5)nn23)cc1,.,.,.,.,.,/,/,/,/
CCOC(=O)c1ccc(NC(=O)CN(c2ccc(C)cc2)S(=O)(=O)c2c(C)n[nH]c2C)cc1,.,-6.2,.,.,.,.,.,.,51.9
CCCCC1CCC(C(=O)N(C)CC(=O)Nc2cccc(F)c2)CC1 (stereo not given),.,-5.38,.,.,.,.,.,.,.
Cc1ccc(Cl)c(OCC(=O)Nc2sc(C)c(C)c2C#N)c1,.,-7.94,.,.,.,.,.,.,.
CCOc1ccc(N2C(=O)CC(Sc3n[nH]c(-c4ccccc4)n3)C2=O)cc1 (stereo not given),.,-5.02,.,.,.,.,.,.,.
O=C(Nc1cccnc1)Nc1ccc(F)c(Cl)c1,.,-5.2,.,.,.,69%,.,.,.
O=C(CSc1nc2ccccc2c(=O)n1-c1ccccc1)c1c[nH]c2ccccc12,.,-6,.,.,.,.,.,.,.
CC12CCC(C(=O)O)(c3nc4cc([N+](=O)[O-])ccc4nc31)C2(C)C (stereo not given),.,.,.,.,.,/,/,/,/
